Key:
Rattus norvegicus [1] = species: Rattus norvegicus; assay: Inhibition of [125I]omega-conotoxin GVIA binding to N-type calcium channel in rat cerebral cortex synaptosomes at 100 uM incubated for 30 mins by scintillation counting based radioligand displacement assay; assay type: subcellular
Liver microsome [2] = assay: Drug metabolism in human liver microsomes assessed as metabolite M2 formation at 50 uM in presence of NADPH regeneration system pre-incubated at 37 degC for 5 min and measured 2 hrs after post NADPH system addition by UPLC and LC-MS/MS method; assay type: ADME
Method in brief: (§1)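 The compound was incubated 2 h with human liver microsomes. Metabolites were detected by full-scan chromatogram and identified by LC/MS from their [M+H]+ molecular masses.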

Mus musculus [3] = assay: Anticonvulsant activity in Swiss mouse model of 6 Hz psychomotor seizure mode assessed as protection against seizures at 100 mg/kg, ip dosed 0.25 hrs before 6 Hz electrical stimulation by 6 Hz test; assay type: functional
Method in brief: (§2)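 Mice were dosed i.p. at a fixed 300 or 100 mg/kg (6 Hz: 100 mg/kg only). Protection was then scored against MES, sc PTZ or 6 Hz seizures at pretreatment times of 0.25, 0.5, 1 and 2 h. Groups were four mice, scored as number protected / number tested. This also gives the time course and time of peak effect.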

Mus musculus [4] = assay: Anticonvulsant activity in ip dosed Swiss mouse assessed as protection against seizures measured at 1 hr of time to peak effect by 6 Hz test by 6 Hz psychomotor seizure test; assay type: functional
[5] = Toxicity in ip dosed Swiss mouse assessed as induction of motor performance impairment measured within 60 seconds measured at 1 hr of time to peak effect by Chimney test; assay type: organism-based; settings: in vivo
Method in brief: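 Neurotoxicity (TD50) estimated in mice i.p. by chimney test for motor coordination impairment; protective index calculated as TD50/ED50 for each seizure model.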

Mus musculus [6] = assay: Anticonvulsant activity in Swiss mouse assessed as protection against seizures at 100 mg/kg, ip dosed 0.25 hrs before pentylenetetrazole challenge by subcutaneous pentylenetetrazole seizure test; assay type: functional; method in brief: as §2
[7] = Toxicity against HEK293 cells assessed as reduction in cell viability after 48 hrs by EZ4U label based assay; settings: human
Method in brief: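 HEK-293 human embryonic kidney cells were incubated with compound for 48 h and viability was then measured. Doxorubicin served as standard.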

Mus musculus [8] = assay: Protective index, ratio of neurotoxic TD50 in Swiss mouse by Chimney test to anticonvulsant ED50 in Swiss mouse measured at 0.5 hrs of time to peak effect by subcutaneous pentylenetetrazole seizure test; assay type: functional
Method in brief: (§3)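 Protective index was calculated as TD50 (chimney test, mouse, i.p.) divided by ED50 from the matching MES, sc PTZ or 6 Hz test, both taken at the time of peak effect.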

Mus musculus [9] = assay: Anticonvulsant activity in Swiss mouse assessed as protection against seizures at 300 mg/kg, ip dosed 0.5 hrs before initiation of maximal electroconvulsions by maximal electroshock test; assay type: functional; method in brief: as §2
Mus musculus [10] = assay: Anticonvulsant activity in Swiss mouse assessed as protection against seizures at 300 mg/kg, ip dosed 2 hrs before pentylenetetrazole challenge by subcutaneous pentylenetetrazole seizure test; assay type: functional; method in brief: as §2
Rattus norvegicus [11] = species: Rattus norvegicus; assay: Inhibition of [3H]BTX binding to sodium channel site 2 in rat cerebral cortex synaptosomes at 10 uM incubated for 60 mins by scintillation counting based radioligand displacement assay; assay type: subcellular
Method in brief: (§4)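 Synaptoneurosomal preparations from rat cerebral cortex were used. The read-out was inhibition of specific [3H]BTX binding to the voltage-sensitive sodium channel (site 2), expressed as % inhibition of control specific binding. Compounds were tested at 1, 10, 100 and 500 μM. Inhibition above 50% was taken as significant.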

Mus musculus [12] = assay: Anticonvulsant activity in Swiss mouse assessed as protection against seizures at 300 mg/kg, ip dosed 1 hr before pentylenetetrazole challenge by subcutaneous pentylenetetrazole seizure test; assay type: functional; method in brief: as §2
Mus musculus [13] = assay: Anticonvulsant activity in ip dosed Swiss mouse assessed as protection against seizures measured at 0.5 hrs of time to peak effect by subcutaneous pentylenetetrazole seizure test; assay type: functional
Method in brief: (§5)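 Median effective doses (ED50, mg/kg) were determined i.p. in mice at the time of peak effect in the MES, sc PTZ or 6 Hz tests. Only compounds giving at least 50% protection at 100 mg/kg in that test were taken forward.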

Mus musculus [14] = species: Mus musculus; assay: Protective index, ratio of neurotoxic TD50 in Swiss mouse by Chimney test to anticonvulsant ED50 in Swiss mouse measured at 0.5 hrs of time to peak effect by maximal electroshock test; method in brief: as §3
Mus musculus [15] = assay: Anticonvulsant activity in ip dosed Swiss mouse assessed as protection against seizures measured at 0.5 hrs of time to peak effect by maximal electroshock test; assay type: functional; method in brief: as §5
Mus musculus [16] = assay: Anticonvulsant activity in Swiss mouse assessed as protection against seizures at 100 mg/kg, ip dosed 0.5 hrs before initiation of maximal electroconvulsions by maximal electroshock test; assay type: functional; method in brief: as §2
Mus musculus [17] = species: Mus musculus; assay: Protective index, ratio of neurotoxic TD50 in Swiss mouse by Chimney test to anticonvulsant ED50 in Swiss mouse measured at 0.5 hrs of time to peak effect by 6 Hz test by 6 Hz psychomotor seizure test; assay type: functional; method in brief: as §3
Mus musculus [18] = assay: Anticonvulsant activity in Swiss mouse assessed as protection against seizures at 100 mg/kg, ip dosed 0.5 hrs before pentylenetetrazole challenge by subcutaneous pentylenetetrazole seizure test; assay type: functional; method in brief: as §2
Mus musculus [19] = assay: Protective index, ratio of neurotoxic TD50 in Swiss mouse by Chimney test to anticonvulsant ED50 in Swiss mouse measured at 1 hr of time to peak effect by subcutaneous pentylenetetrazole seizure test; assay type: functional; method in brief: as §3
[20] = Ratio of IC50 for test compound to IC50 for doxorubicin against HEK293 cells assessed as reduction in cell viability after 48 hrs by EZ4U label based assay; settings: human, read-out: Ratio IC50
Mus musculus [21] = assay: Anticonvulsant activity in ip dosed Swiss mouse assessed as protection against seizures measured at 1 hr of time to peak effect by maximal electroshock test; assay type: functional
Mus musculus [22] = assay: Anticonvulsant activity in Swiss mouse assessed as protection against seizures at 100 mg/kg, ip dosed 2 hrs before pentylenetetrazole challenge by subcutaneous pentylenetetrazole seizure test; assay type: functional; method in brief: as §2
Mus musculus [23] = assay: Anticonvulsant activity in ip dosed Swiss mouse assessed as protection against seizures measured at 0.5 hrs of time to peak effect by 6 Hz test by 6 Hz psychomotor seizure test; assay type: functional; method in brief: as §5
Liver microsome [24] = assay: Drug metabolism in human liver microsomes assessed as metabolite M1 formation at 50 uM in presence of NADPH regeneration system pre-incubated at 37 degC for 5 min and measured 2 hrs after post NADPH system addition by UPLC and LC-MS/MS method; assay type: ADME; method in brief: as §1
Mus musculus [25] = species: Mus musculus; assay: Protective index, ratio of neurotoxic TD50 in Swiss mouse by Chimney test to anticonvulsant ED50 in Swiss mouse measured at 1 hr of time to peak effect by maximal electroshock test; method in brief: as §3
Mus musculus [26] = assay: Anticonvulsant activity in Swiss mouse assessed as protection against seizures at 300 mg/kg, ip dosed 0.5 hrs before pentylenetetrazole challenge by subcutaneous pentylenetetrazole seizure test; assay type: functional; method in brief: as §2
Rattus norvegicus [27] = species: Rattus norvegicus; assay: Inhibition of [3H]BTX binding to sodium channel site 2 in rat cerebral cortex synaptosomes at 1 uM incubated for 60 mins by scintillation counting based radioligand displacement assay; assay type: subcellular; method in brief: as §4
Liver microsome [28] = assay: Drug metabolism in human liver microsomes assessed as metabolite M3 formation at 50 uM in presence of NADPH regeneration system pre-incubated at 37 degC for 5 min and measured 2 hrs after post NADPH system addition by UPLC and LC-MS/MS method; assay type: ADME; method in brief: as §1

CC(C(=O)N1CCN(c2cccc(C(F)(F)F)c2)CC1)N1C(=O)CCC1=O (racemic)
inhibition (Rattus norvegicus [1]): 13.9%
Drug metabolism (Liver microsome [2]): metabolite_detected
Activity (Mus musculus [3]): 75%
ED50 (Mus musculus [4]): 35 mg/kg
TD50 at 1 h [5]: 824 mg/kg
Activity (Mus musculus [6]): 50%
IC50 at 48 h [7]: 50.7 µM
Ratio TD50/ED50 (Mus musculus [8]): >25.04
Activity (Mus musculus [9]): 100%
Activity (Mus musculus [10]): 100%
inhibition (Rattus norvegicus [11]): 12.2%
Activity (Mus musculus [12]): 100%
ED50 (Mus musculus [13]): 59.9 mg/kg
Ratio TD50/ED50 (Mus musculus [14]): >16.97
ED50 (Mus musculus [15]): 88.4 mg/kg
Activity (Mus musculus [16]): 75%
Ratio TD50/ED50 (Mus musculus [17]): >71.43
Activity (Mus musculus [18]): 100%
Ratio TD50/ED50 (Mus musculus [19]): 9.28
selectivity ratio at 48 h [20]: 100
ED50 (Mus musculus [21]): 85.1 mg/kg
Activity (Mus musculus [22]): 75%
ED50 (Mus musculus [23]): 21 mg/kg
Drug metabolism (Liver microsome [24]): metabolite_detected
Ratio TD50/ED50 (Mus musculus [25]): 9.68
Activity (Mus musculus [26]): 100%
inhibition (Rattus norvegicus [27]): 3.5%
Drug metabolism (Liver microsome [28]): metabolite_detected

Source: ChEMBL document CHEMBL3580554, “Design, synthesis, and anticonvulsant activity of new hybrid compounds derived from 2-(2,5-dioxopyrrolidin-1-yl)propanamides and 2-(2,5-dioxopyrrolidin-1-yl)butanamides” (J Med Chem, 2015)
